Bioassay records (PubChem)
EphB4 ephrin blk = EphB4-ephrin-B2 interaction antagonists, primary screen, biochemical, TNYL-RAW peptide probe, fluorescence polarization; EphB4 LBD / TNYL-RAW-Alexa532 peptide; inhibition, % at 7 µM; 0.15% of 97,000 active;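 active = inhibition above the screen-wide mean inhibition plus 3 SD, cut at about 15% in these data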;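 note: 0% = DMSO wells and 100% = excess unlabeled TNYL-RAW peptide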
Target sequence (P54760 whole entry, looked up, the tested form may be a part): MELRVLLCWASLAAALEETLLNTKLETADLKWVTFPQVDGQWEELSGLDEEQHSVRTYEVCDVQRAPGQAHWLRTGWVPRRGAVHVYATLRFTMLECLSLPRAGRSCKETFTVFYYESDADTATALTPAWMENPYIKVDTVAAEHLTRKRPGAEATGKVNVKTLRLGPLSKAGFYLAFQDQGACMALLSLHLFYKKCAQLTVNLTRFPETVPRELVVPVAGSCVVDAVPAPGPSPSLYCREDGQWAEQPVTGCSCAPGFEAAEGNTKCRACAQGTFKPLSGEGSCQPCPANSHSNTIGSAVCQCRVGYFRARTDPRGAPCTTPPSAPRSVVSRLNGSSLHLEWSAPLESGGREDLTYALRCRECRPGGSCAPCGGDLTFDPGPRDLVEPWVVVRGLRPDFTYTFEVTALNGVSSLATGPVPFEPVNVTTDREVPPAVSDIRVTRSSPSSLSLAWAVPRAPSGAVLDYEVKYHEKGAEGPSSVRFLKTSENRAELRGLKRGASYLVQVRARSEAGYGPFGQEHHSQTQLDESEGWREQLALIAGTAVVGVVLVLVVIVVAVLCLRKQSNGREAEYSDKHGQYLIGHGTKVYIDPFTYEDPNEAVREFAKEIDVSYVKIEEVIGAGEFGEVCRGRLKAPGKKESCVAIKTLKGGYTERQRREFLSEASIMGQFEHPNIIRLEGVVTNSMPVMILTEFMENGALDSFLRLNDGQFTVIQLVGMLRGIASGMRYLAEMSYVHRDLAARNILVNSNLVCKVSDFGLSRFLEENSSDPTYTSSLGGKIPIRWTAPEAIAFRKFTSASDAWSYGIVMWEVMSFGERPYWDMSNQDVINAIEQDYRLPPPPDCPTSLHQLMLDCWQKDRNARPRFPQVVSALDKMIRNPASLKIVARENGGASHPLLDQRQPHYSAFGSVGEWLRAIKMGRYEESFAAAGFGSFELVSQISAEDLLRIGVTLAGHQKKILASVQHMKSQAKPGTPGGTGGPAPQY
PostGolgi ctrl = growth inhibition of yeast control strain, primary screen, counter-screen for post-Golgi transport modulator project; efflux-deficient yeast background strain, growth absorbance A615, 16 h; inhibition, % at 10 µM; 5% of 98,000 active; AID 738, 2007
Ecoli WT expand = growth inhibitors of wild-type E. coli, primary screen, strain BW25113, expanded library, OD600; OD600 absorbance; growth inhibition, % at 100 µM; 0.15% of 98,000 active; AID 710, 2007;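 active = growth inhibition above about 50% at one test dose, limit read from the data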;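 note: growth measured after 20 h incubation at 37 °C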
PostGolgi yeast = phenotypic screen on post-Golgi transport, primary screen | AID 739, 2007 | inhibition, % at 10 µM | post-Golgi transport phenotypic cell assay | 0.9% of 98,000 active;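 note: yeast cells grown in 1536-well plates; yeast grown about 18 h at 30C before absorbance read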
Ecoli tolC = growth inhibitors of E. coli tolC mutant, primary screen, strain BW25113 ΔtolC::kan, 384-well; OD615; growth inhibition, % at 10 µM (by protocol); 2.2% of 65,000 active; AID 573, 2007;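 active = growth inhibition at or above a cutoff equal to the mean over every tested compound plus 3 SD, cut at about 60% in these data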;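 note: growth measured after 20 h incubation at 37 °C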
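Test system: tolC-deleted E. coli BW25113 | Medium: LB with kanamycin 50 µg/mL | Compound dosing: Single concentration, 10 µM final per compound | Schedule: 37 °C, 20 h exposure | Measured by: OD at 615 nm | Evaluation: Percent growth inhibition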
Starred values were filed as active, the others as inactive; x = no result given. A selection: hits, their analogues and other compounds. The true share with any hit is near 6%. Cut-off read from the data, not from the text of the source, unless noted: active = inhibition above about 30%; inactive = the rest.

SMILES	EphB4 ephrin blk	PostGolgi ctrl	Ecoli WT expand	PostGolgi yeast	Ecoli tolC
COc1cccc(-c2nn(C)c3sc(C(=O)NCc4ccc5c(c4)OCO5)cc23)c1	3	30*	-7	-9	20
CCCC(=O)Nc1ccc(-c2nc3cc(C)ccc3o2)cc1	1	30*	-1	2	-4
COc1ccc(C)cc1NC(=O)CSc1nnc(COc2ccc(Cl)cc2)n1Cc1ccco1	2	40*	-3	-3	5
CC(C)NC(=O)c1ccc(OC2CSC2)cc1	2	16	1	1	x
CCn1c(=O)n(CC(=O)Nc2cc(OC)c(OC)c(OC)c2)c(=O)c2ccccc21	1	5	-5	-5	x
CCC(C)(C)NC(=O)CN(C(=O)CNS(=O)(=O)c1ccc(C)cc1)c1ccc2c(c1)OCCO2	7	-1	-3	-8	0
C=CCN(C(=O)CCC(=O)O)C1CC(=O)N(c2ccc(OCCC)cc2)C1=O (centres undefined)	x	34*	1	-21	0
O=C(Nc1ccccc1C(=O)NC(Cc1c[nH]c2ccccc12)C(=O)O)c1ccco1 (centres undefined)	0	-10	8	3	10
O=c1c2c3c(sc2n2c(=S)[nH]nc2n1Cc1ccccc1)CN(Cc1ccccc1)CC3	-6	x	x	x	x
COc1ccccc1NC(=O)c1ccc(Cl)c(S(=O)(=O)N2CCOCC2)c1	3	-4	2	-4	4
Cc1cc(/C=C(/C#N)c2cccc(F)c2)c(C)n1-c1cccnc1	6	37*	-3	-2	99*
O=C(CSc1nnc(-c2c[nH]c3ccccc23)o1)N(Cc1ccccc1)c1ccc(F)cc1	-2	53*	-21	-5	59
Cc1ccc(C(=O)Nc2ccccc2C(=O)N2CC3(C)CC2CC(C)(C)C3)cc1 (centres undefined)	1	41*	-8	2	x
COc1ccc(C2C3=C(CCCC3=O)Nc3nc4ccccc4n32)c(OC)c1OC (centres undefined)	x	x	x	x	21
CC1Cc2ccccc2N1C(=O)CSc1nnc(CNc2ccccc2)o1 (centres undefined)	-6	37*	0	0	-15
CC1=CC(C)(C)N(S(=O)(=O)c2ccc(F)cc2)c2ccc(C)cc21	4	29	-7	-8	x
O=C(NCc1ccco1)c1ccc(S(=O)(=O)N2CCCc3ccccc32)cc1	0	2	-8	-15	71*
CCOC(=O)Nc1ccc(=O)n(Cc2c(Cl)cccc2Cl)c1	3	18	2	6	x
CC(C)c1nc(NCCN2CCOCC2)c(C#N)c2c1COC(C)(C)C2	-6	60*	7	13	4
CCOc1ccc(N2CC(C(=O)Nc3ccccc3N3CCOCC3)CC2=O)cc1 (centres undefined)	1	-6	3	9	x
CN=C(Nc1ccc(Cl)cc1)c1ccc(C(F)(F)F)cc1	1	10	23	15	x
CCOC(=O)c1cccc(NC(=O)Nc2cc(OC)ccc2OC)c1	4	3	4	-5	83*
COc1ccc(C)cc1NC(=O)CSc1nnc(COc2ccccc2)n1Cc1ccco1	5	25	-13	14	76*
Cn1c(=O)c2ncn(CC(=O)Nc3ccc4oc(-c5cccc6ccccc56)nc4c3)c2n(C)c1=O	-5	x	x	x	18
CN(C)C(=O)CSc1nc(-c2ccccc2)nc2c1CCCC2	11	x	x	x	x
SMILES	EphB4 ephrin blk	PostGolgi ctrl	Ecoli WT expand	PostGolgi yeast	Ecoli tolC
O=C(CNS(=O)(=O)c1ccc(Br)cc1)N1CCOCC1	3	9	-4	6	x
COc1ccccc1-c1nnc2sc(-c3ccc(N(C)C)cc3)nn12	x	x	x	x	52
COCCCNC(=O)c1cccc(C(=O)NCCCOC)c1	-4	41*	1	-2	-12
Cc1ccc(C)c(N(CC(=O)NC2CCCCC2)C(=O)CCC(=O)Nc2ccccn2)c1	-5	x	x	x	8
Cc1ccc(/C(=N\O)c2oc3c(C)c4oc(=O)cc(C)c4cc3c2C)cc1	-4	x	x	x	x
Cc1sc(NC(=O)c2ccco2)c(C(c2cccnc2)N2CCCC2)c1C (centres undefined)	4	39*	-8	0	x
Oc1ccc(N2CCN(C(=S)NCCc3ccccc3)CC2)cc1	-2	90*	-9	105*	x
COCCn1c(-c2ccc(OC)cc2)cnc1SCC(=O)Nc1cccc2ccccc12	-6	28	-8	7	x
COc1cc(/C=N/NC(=Nc2ccc(C)cc2)c2nc3ccccc3s2)ccc1O	5	55*	-8	0	x
COc1ccccc1-c1cc(C(=O)NCc2ccc(Cl)cc2)no1	-1	6	-3	8	-4
CCCCn1c(NC(=O)c2ccccc2)c(C#N)c2nc3ccccc3nc21	4	1	2	-8	67*
c1ccc(-c2cccc(-c3ccccn3)n2)nc1	9	19	68*	3	73*
CCOC(=O)c1ccccc1NC1c2ccccc2C(=O)N1c1cc(C)ccn1 (centres undefined)	0	55*	-8	2	x
O=C(Oc1ccccc1)c1ccccc1OS(=O)(=O)c1ccccc1	-4	26	-4	-7	x
Cc1ccc2nc(NCC(=O)O)nc(-c3ccccc3)c2c1	-4	5	-1	-3	x
O=C(C1CCN(Cc2cc(Cl)ccc2O)CC1)N1CCN(Cc2ccccc2)CC1	-2	17	4	7	95*
CCN(CC)CC(=O)Nc1c(C)cccc1C	x	x	x	x	1
OCCSc1nc(-c2cccnc2)nc2ccccc12	-6	38*	-3	2	10
Cc1cc(C)n2nc(SCc3nnc(SCc4ccccc4Cl)s3)nc2n1	-1	36*	-17	-2	x
Cc1ccc(-c2noc(CCC(=O)N3CCCc4ccccc43)n2)cc1	8	24	3	-5	92*
O=c1c2ccccc2ncn1CCCSc1ccc(Cl)cc1	-6	42*	0	0	x
O=C(Nc1cnc2ccccn2c1=O)c1ccc(Cl)cc1	-1	2	8	-14	x
CC1CC(C)CN(Cc2nc3c(c(=O)n(C)c(=O)n3C)n2Cc2ccccc2Cl)C1 (centres undefined)	x	x	x	x	-4
CCC(Sc1nc2cc3c(cc2c(=O)n1Cc1ccco1)OCO3)C(=O)NCCOC (centres undefined)	4	31*	3	10	x
O=C(c1ccco1)N(Cc1ccc([N+](=O)[O-])cc1)c1ccc(Br)cc1	7	45*	-20	0	x
Nc1ccc(Sc2cnn(-c3ccccc3)c(=O)c2Cl)cc1	3	40*	8	9	x
CCCOC(=O)NC(CC)COC(=O)Nc1cc(C)ccc1C (centres undefined)	-2	33*	-1	2	-8
O=C(O)C1CCCCC1C(=O)Nc1ccc(F)cc1F (centres undefined)	-3	-2	3	2	x
Cc1cc(C)n(CC(O)Cn2c3ccc(Br)cc3c3cc(Br)ccc32)c(=O)n1 (centres undefined)	4	103*	-1	99*	x
O=C(c1ccc(Cl)cc1)N1CCC(O)(CSc2ccc(Cl)cc2)CC1	1	45*	-7	-4	x
